Hits are enriched below; roughly 2% of the tested compounds scored in any of these assays.
Xi reactivation: X-chromosome reactivation activator; XiGFP mouse fibroblasts, % GFP-positive cells imaging, 3 d; cells co-treated with 5-aza-dC sensitizer; scaled so ellipticine positive control = 100%; 0.055% of 360,000 active; activation, % at 7.58 µM; AID 743238;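 active means mean normalized replicate activation at least 10% and every replicate at or above 10%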;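 further: 0% = median of on-plate neutral control wells and 100% = ellipticine 6 µM median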
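Assay system: SV40-immortalized XiGFP fibroblast cells, line 68-5-11; buffer or medium: DMEM plus 5-aza-dC sensitizer; compound: one concentration, pinned; timing: compounds 3 days, fix/stain 15 min at room temperature; benchmarks: positive control ellipticine, 6 µM final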
NSD2 HMT inh: NSD2 (human) methyltransferase inhibition; O96028; AID 743445; 0.54% of 310,000 active; inhibition, % at 12.5 µM; NSD2 peptide methylation, AlphaScreen, 120 min; in the data active means inhibition above about 50%
SR-BI DiI-HDL act: SR-BI HDL lipid transfer activation. CHO ldlA[mSR-BI] cells, DiI-HDL uptake fluorescence, 3 h; 100 = double the neutral-control signal. activation, % at 12.5 µM. 0.096% of 320,000 active;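 active means mean replicate activation of at least 60% and every replicate at or above 60%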;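 further: 0% = median plate neutral-control signal and 100% = twice that signal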
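Material – SR-BI-overexpressing, LDLR-lacking CHO cells · Medium – BSA-supplemented, HEPES-buffered Ham's F12, pH 7.4 · Doses – single concentration · Times – compound with DiI-HDL co-incubation, 3 h at 37 °C · Measured by – bottom-read fluorescence, 550/595 nm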
SR-BI HDL uptake: blocks mouse SR-BI lipid uptake from DiI-HDL; ldlA[mSR-BI] CHO cells, DiI-HDL uptake fluorescence, 3 h; inhibition, % at 12.5 µM; AID 488896; Q61009; 0.96% of 320,000 active;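 active means mean replicate inhibition of at least 70% and a set share of replicates each scoring 70 or more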;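 further: 0% = median of neutral control wells and 100% = median of positive control wells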
Target sequence (Q61009 whole entry, looked up): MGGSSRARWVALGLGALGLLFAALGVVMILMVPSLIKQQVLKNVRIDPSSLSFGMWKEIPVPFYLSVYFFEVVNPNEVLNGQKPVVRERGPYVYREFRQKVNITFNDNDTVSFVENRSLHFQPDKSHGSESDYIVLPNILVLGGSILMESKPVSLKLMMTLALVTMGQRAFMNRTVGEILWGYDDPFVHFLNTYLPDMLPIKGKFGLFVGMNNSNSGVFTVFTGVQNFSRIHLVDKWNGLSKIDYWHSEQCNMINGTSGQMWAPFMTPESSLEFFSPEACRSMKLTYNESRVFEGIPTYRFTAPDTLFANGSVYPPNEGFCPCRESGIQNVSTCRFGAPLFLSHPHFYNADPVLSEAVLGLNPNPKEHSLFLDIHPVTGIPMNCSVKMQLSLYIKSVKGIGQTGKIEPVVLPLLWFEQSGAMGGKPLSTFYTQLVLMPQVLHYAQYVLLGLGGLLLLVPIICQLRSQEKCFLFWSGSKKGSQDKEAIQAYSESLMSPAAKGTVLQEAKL
sPLA2-III inh: Inhibits HGIII-sPLA2 liposome hydrolysis, primary screen; 0.56% of 370,000 active; QFRET BODIPY PC-A2 liposome hydrolysis, fluorescence; inhibition, % at 12.2 µM; Q9NZ20;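 active means inhibition above mean plus 3 SD of compounds lying within the high and low control bounds, cut at about 19% in these data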;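 further: 0% = median of test compound wells and 100% = no enzyme DMSO wells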
ARNT TACC3 PPI: ARNT/TACC3 interaction disruption; Q9Y6A5; AlphaScreen His-ARNT PAS-B/GST-TACC3 binding, luminescence; TACC3 fragment carries E629A point mutation; inhibition, % at 9.99 µM; 0.66% of 390,000 active;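 active means mean inhibition of replicates at least 50% and at least half of replicates each reaching 50%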;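 further: 0% = complete ARNT plus TACC3 wells and 100% = ARNT alone without TACC3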
Active calls of the source: *; / = not tested or not shown.

SMILES	Xi reactivation	NSD2 HMT inh	SR-BI DiI-HDL act	SR-BI HDL uptake	sPLA2-III inh	ARNT TACC3 PPI
C[C@H]1CN([C@@H](C)CO)S(=O)(=O)c2ccc(-c3ccc(C#N)cc3)cc2O[C@@H]1CN(C)Cc1ccccn1	-0.2	/	/	/	/	-5.2
COC(=O)c1cnc(Nc2nc(C(N)Cc3ccc(OC)cc3)cs2)nc1C(F)(F)F (centres undefined)	-0.1	0.6	/	/	13.5	/
CCc1c(C(=O)N/N=C/c2ccc(OCc3ccc(F)cc3)c(OC)c2)nnn1-c1nonc1N	0.1	32.4	-75.8	75.8*	-0.4	-3.6
C=CCOc1c(Br)cc(/C=C2\SC(=Nc3ccccc3)NC2=O)cc1OC	0.0	-2.5	-72.0	72.0*	-10.3	-1.5
COCCn1c(=NC(=O)CCS(=O)(=O)c2ccccc2)sc2cc(C)ccc21	0.5	/	-1.3	1.3	-0.2	-4.7
CCOc1c2ccc(C(=O)NCCCCc3ccccc3)cc2nn1C	0.0	/	-1.0	1.0	11.0	-5.8
CSCc1cc(N(C)c2ccccc2)nc(-c2ccccn2)n1	0.6	8.8	21.0	-21.0	0.3	60.8*
S=C(NCc1ccccc1)N1CCN(c2ccccc2)CC1	-1.0	2.4	77.8*	-77.8	1.3	3.0
CCOc1ccc(NC(=O)CN(C)C(=O)c2ccccc2OCc2cccc(C)c2)cc1OCC	0.0	2.4	-86.2	86.2*	-8.2	-15.7
COc1cccc(S(=O)(=O)Nc2ccc3c(c2)C(=O)N(C)C[C@H](OC)[C@@H](C)CN(C(=O)Cc2cccnc2)[C@@H](C)CO3)c1	-0.3	/	/	/	/	-2.2
COC(=O)Cc1ccc(NC(=S)NNC(=O)c2ccccc2Br)cc1	-0.2	-0.1	9.4	-9.4	13.4	1.0
Cc1ccc(NC(=O)CCc2c(C)nn(-c3ccc(N4CCOCC4)nn3)c2C)cc1C	0.0	0.2	-79.2	79.2*	-1.0	5.1
Cc1ccc(C)c(OCC(O)CN2CCC(CN3C(=O)c4cccc5cccc(c45)C3=O)CC2)c1 (centres undefined)	2.0	46.0	-60.8	60.8	4.5	4.4
COc1ccccc1-c1nc(SCC(=O)Nc2ccccc2F)n[nH]1	-0.1	-4.4	-5.9	5.9	-2.8	-1.7
COC(=O)c1sc(-c2cccs2)cc1NC(=O)/C=C/C(=O)O	0.1	/	11.5	-11.5	0.2	3.2
O=C(CSc1ncccn1)N1CCCCCC1	0.1	0.2	4.1	-4.1	2.3	/
C/C(=N/Nc1ccc([N+](=O)[O-])cc1)c1ccc(C)cc1C	0.0	4.0	-47.9	47.9	-9.9	4.9
Nc1ccc2nc3c(=O)n(CCc4ccccc4)c(=O)[nH]c3nc2c1	0.1	-0.8	/	/	-92.2	/
COc1ccc2nc(/N=C/c3c(C)[nH]n(-c4ccc(C)cc4C)c3=O)sc2c1	0.0	9.2	18.3	-18.3	-4.0	65.6*
CC1=NN(c2ccccc2)C(=O)/C1=C/c1cc(C)n(C2CC2)c1C	0.0	0.9	-71.6	71.6*	-2.2	-5.2
Cc1ccc(C)c(OCC(=O)NNC(=O)c2ccc(NC(=O)C3CC3)cc2)c1	0.1	9.7	-74.3	74.3*	-0.7	-0.1
CC(OC(=O)c1ccc(-n2cnnn2)cc1)C(=O)Nc1ccccc1[N+](=O)[O-] (centres undefined)	0.0	-1.5	-40.2	40.2	-9.5	3.0
CC(C)NC(=O)CCn1c(=S)oc2ccccc21	0.1	-0.8	4.4	-4.4	1.0	/
CC(C)NC(=O)Nc1ccc2c(c1)CC(=O)N([C@@H](C)CO)C[C@H](C)[C@H](CN(C)Cc1ccc(Oc3ccccc3)cc1)O2	0.1	/	/	/	/	33.1
COc1ccc(OC)c(/C=N/N2CCN(c3ccc(Cl)cc3)CC2)c1	0.0	2.3	148.3*	-148.3	10.9	-13.5
SMILES	Xi reactivation	NSD2 HMT inh	SR-BI DiI-HDL act	SR-BI HDL uptake	sPLA2-III inh	ARNT TACC3 PPI
COC(=O)[C@]12CCCCC=C1N(Cc1cccc3ccccc13)C(=O)[C@H](CC(=O)NCc1cccc(C(F)(F)F)c1)C2	0.0	/	/	/	-10.4	/
Cc1cc(C(=O)N/N=C/c2cc(Br)ccc2OC(=O)c2ccccc2Cl)n[nH]1	0.9	1.0	-86.7	86.7*	-12.1	0.6
NC(=S)NN=Cc1nccc2ccccc12	-0.1	8.2	-26.7	26.7	0.7	77.3*
CCOc1ccc2c(c1)c(C(C)=O)c(C)n2-c1ccccc1	/	2.9	-73.7	73.7*	9.6	-7.3
CCc1nnc(N/N=C/c2cc(Br)c(O)cc2O)n1N	-0.2	-0.1	-20.1	20.1	-5.0	62.7*
CN(C)S(=O)(=O)c1cccc(NC(=O)/C=C/c2ccccc2[N+](=O)[O-])c1	0.0	-2.5	-75.3	75.3*	-6.9	-7.2
OCCN(Cc1ccccc1)Cc1ncccc1O	0.2	-1.5	25.5	-25.5	-0.9	24.5*
O=C(NC(=S)Nc1ccccc1N1CCOCC1)c1ccc([N+](=O)[O-])cc1	0.5	-2.2	-3.4	3.4	17.2	3.7
CCS(=O)(=O)Nc1ccc2c(c1)C(=O)N(C)[C@H]1CC[C@H](CC(=O)N3CCOCC3)O[C@H]1CO2	0.0	/	/	/	/	1.4
Clc1ccc2nc(CSc3ncn[nH]3)cn2c1	-0.2	-0.9	23.8	-23.8	-3.2	-0.2
CCc1ccc2nc(Nc3nc(COC)cc(=O)[nH]3)nc(C)c2c1	/	-2.2	-21.5	21.5	9.4	0.7
COCC(=O)N(C)C[C@@H]1Oc2cc(C#Cc3cccnc3)ccc2S(=O)(=O)N([C@H](C)CO)C[C@@H]1C	0.2	/	/	/	/	-18.8
COc1cc2sc3cc(NCCCN4CCOCC4)ccc3c(=O)c2cc1OC	-0.3	/	-53.1	53.1	-16.6	28.1*
CCCC(O)(c1ccc(Cl)cc1)C(CN1CCOCC1)c1ccc(Cl)cc1 (centres undefined)	0.7	-0.8	-78.9	78.9*	6.1	-8.8
COc1ccc(/C=N/NC(=O)c2ccc(COc3ccccc3Cl)o2)cc1	/	0.4	2.8	-2.8	-11.1	/
NS(=O)(=O)c1ccc(NC(=O)c2ccc3c(c2)CCN3S(=O)(=O)c2ccccc2)cc1	0.3	-4.3	-63.6	63.6	-31.8	-4.4
CCOc1ccc(/C=N/NC(=O)Cc2csc(Nc3cccc(C(F)(F)F)c3)n2)cc1	/	29.3	-76.8	76.8*	-25.6	-0.3
C/C(=N\Nc1ccc([N+](=O)[O-])cc1)c1ccc(C#N)cc1	-0.1	-5.4	-77.6	77.6*	4.6	24.1
COc1ccc(NC(=O)c2cc(-c3ccccc3)nc3c2c(C)nn3-c2ccccc2)c(OC)c1	0.0	-1.0	-87.6	87.6*	7.4	/
Cc1cc(C(=O)COC(=O)c2ccc(O)cc2)c(C)n1CCc1ccc(F)cc1	0.1	-1.8	-73.7	73.7*	-51.9	-2.2
O=C(NCCCN1CCOCC1)c1cc(-c2ccc(O)cc2)on1	0.0	/	9.2	-9.2	8.8	0.0
N#CC(C#N)=c1ccc2c(c1)N1C3=C(CCCC3)CC3CCCCC31N=2 (centres undefined)	/	55.1*	-53.1	53.0	13.5	37.9
C=C(CN(C)C)C(=O)c1cc(C)ccc1C	0.6	4.6	-81.3	81.3*	6.5	-3.8

Screening results deposited in PubChem BioAssay by several laboratories.
